Data set [1] deals with HCT-116. As to the kind of experiment: Antiproliferative activity against human HCT-116 cells assessed as inhibition of cell proliferation incubated for 3 days by CellTiter-Glo Luminescent Cell Viability Assay. The class given is functional, cell-based. Particulars: HCT-116, 72 h. The gist of the method: (§1)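 Cancer cell lines seeded in 384-well plates on day 1; compound added on day 2 and left for 3 days. On day 5 all medium was aspirated, and viable cells were quantified by CellTiter-Glo luminescence, which measures cellular ATP. Dose-dependent effects on proliferation were determined.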

The subject of data set [2] is LS174T. As to the kind of experiment: Antiproliferative activity against human LS174T cells assessed as inhibition of cell proliferation incubated for 3 days by CellTiter-Glo Luminescent Cell Viability Assay. It is filed as functional, cell-based. Particulars: 72 h. Summed up: as §1
Data set [3] deals with NCI-H1666. As to the kind of experiment: Antiproliferative activity against human NCI-H1666 cells assessed as inhibition of cell proliferation incubated for 3 days by CellTiter-Glo Luminescent Cell Viability Assay. It is filed as functional, cell-based. Particulars: NCI-H1666, 72 h. Summed up: (§2)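 Cells of each line were plated in 384-well plates on day 1 and exposed to compound from day 2 for 3 days. On day 5 all medium was aspirated. Viable cell number was read by CellTiter-Glo luminescence, which quantifies cellular ATP.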

In data set [4] the test system is NCI-H1703. As to the kind of experiment: Antiproliferative activity against human NCI-H1703 cells assessed as inhibition of cell proliferation incubated for 3 days by CellTiter-Glo Luminescent Cell Viability Assay. The class given is functional, cell-based. Particulars: NCI-H1703, 72 h. Summed up: as §2
Data set [5] has as its system NCI-H1975. Briefly: Antiproliferative activity against human NCI-H1975 cells assessed as inhibition of cell proliferation incubated for 3 days by CellTiter-Glo Luminescent Cell Viability Assay. Particulars: NCI-H1975, 72 h. The class given is functional, cell-based. Summed up: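 Cancer cell lines seeded in 384-well plates on day 1; compound added on day 2 and incubated 3 days. On day 5 media aspirated and viable cells quantified by ATP content using CellTiter-Glo luminescence; dose-dependent proliferation effects determined.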

Data set [6] concerns NCI-H23. As to the kind of experiment: Antiproliferative activity against human NCI-H23 cells assessed as inhibition of cell proliferation incubated for 3 days by CellTiter-Glo Luminescent Cell Viability Assay. It is filed as functional, cell-based. Particulars: NCI-H23, 72 h. The gist of the method: as §2
The nature of data set [7]: Antiproliferative activity against human PaTu 8902 cells assessed as inhibition of cell proliferation incubated for 3 days by CellTiter-Glo Luminescent Cell Viability Assay. The class given is functional, cell-based. Particulars: PaTu 8902, 72 h. The gist of the method:
as §2

Data set [8] has as its system PANC-03-27. As to the kind of experiment: Antiproliferative activity against human PANC-03-27 cells assessed as inhibition of cell proliferation incubated for 3 days by CellTiter-Glo Luminescent Cell Viability Assay. The class given is functional, cell-based. Particulars: PANC-03-27, 72 h. Summed up: as §2
Data set [9] in a line: Antiproliferative activity against human Hs 700T cells assessed as inhibition of cell proliferation incubated for 3 days by CellTiter-Glo Luminescent Cell Viability Assay. Particulars: 72 h. It is filed as functional, cell-based. The gist of the method:
as §1

Data set [10] relates to HCC1806. As to the kind of experiment: Antiproliferative activity against human HCC1806 cells assessed as inhibition of cell proliferation incubated for 3 days by CellTiter-Glo Luminescent Cell Viability Assay. It is filed as functional, cell-based. Particulars: HCC1806, 72 h. The gist of the method:
as §1

In data set [11] the test system is HCT-116. Briefly: Inhibition of anchorage independent cell growth in human HCT-116 cells incubated for 6 days by Alamar blue reagent based fluorescence plate reader analysis. The class given is functional. Particulars: HCT-116, 144 h.
In data set [12] the target is Protein kinase C theta type (Homo sapiens, UniProt Q04759). Briefly: Inhibition of human PKCtheta in presence of ATP relative to control. Particulars: concentration not given here.
Protein kinase C theta type, sequence (Q04759 whole entry, looked up): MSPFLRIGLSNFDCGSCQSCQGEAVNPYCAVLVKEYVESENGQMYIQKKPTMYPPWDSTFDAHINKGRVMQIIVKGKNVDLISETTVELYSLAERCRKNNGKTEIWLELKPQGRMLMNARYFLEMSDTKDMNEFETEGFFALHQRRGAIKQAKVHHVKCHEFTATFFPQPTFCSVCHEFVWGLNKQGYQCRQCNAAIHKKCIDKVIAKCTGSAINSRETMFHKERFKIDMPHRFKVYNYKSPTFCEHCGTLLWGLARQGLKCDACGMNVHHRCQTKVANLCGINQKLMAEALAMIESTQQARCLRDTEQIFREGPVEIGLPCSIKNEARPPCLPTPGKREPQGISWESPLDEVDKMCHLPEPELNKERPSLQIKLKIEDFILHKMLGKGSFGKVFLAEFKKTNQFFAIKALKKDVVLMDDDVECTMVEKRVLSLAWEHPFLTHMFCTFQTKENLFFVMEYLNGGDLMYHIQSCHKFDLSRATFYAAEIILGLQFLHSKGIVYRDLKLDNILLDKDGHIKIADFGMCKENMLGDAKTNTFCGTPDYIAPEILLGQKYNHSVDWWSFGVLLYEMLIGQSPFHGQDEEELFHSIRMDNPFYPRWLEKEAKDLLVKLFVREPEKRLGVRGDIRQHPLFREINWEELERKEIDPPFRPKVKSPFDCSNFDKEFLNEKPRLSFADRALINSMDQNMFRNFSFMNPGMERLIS
Data set [13] addresses Serine/threonine-protein kinase D2 (Homo sapiens) (UniProt Q9BZL6). As to the kind of experiment: Inhibition of human PKD2 (PRKD2) in presence of ATP relative to control. Particulars: concentration not given here.
For data set [14], the target named is RAC-gamma serine/threonine-protein kinase (Homo sapiens, UniProt Q9Y243). As to the kind of experiment: Inhibition of human AKT3 in presence of ATP relative to control. Particulars: concentration not given here.
RAC-gamma serine/threonine-protein kinase, sequence (Q9Y243 whole entry): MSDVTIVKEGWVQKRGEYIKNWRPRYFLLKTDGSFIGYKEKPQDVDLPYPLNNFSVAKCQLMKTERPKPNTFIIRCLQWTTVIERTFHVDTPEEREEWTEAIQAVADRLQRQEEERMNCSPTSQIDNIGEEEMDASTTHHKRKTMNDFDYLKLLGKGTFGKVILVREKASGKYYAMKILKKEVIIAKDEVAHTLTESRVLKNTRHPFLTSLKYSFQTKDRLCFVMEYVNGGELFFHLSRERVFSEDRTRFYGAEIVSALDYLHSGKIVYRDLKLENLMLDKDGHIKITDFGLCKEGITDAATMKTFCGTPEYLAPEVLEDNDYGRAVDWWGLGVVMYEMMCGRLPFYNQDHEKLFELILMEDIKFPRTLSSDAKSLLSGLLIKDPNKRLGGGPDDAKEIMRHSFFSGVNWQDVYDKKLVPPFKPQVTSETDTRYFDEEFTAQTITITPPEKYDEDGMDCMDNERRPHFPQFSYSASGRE
The target of data set [15] is Proto-oncogene tyrosine-protein kinase Src (Homo sapiens, UniProt P12931). Briefly: Inhibition of human SRC assessed as inhibition constant in presence of ATP.
Proto-oncogene tyrosine-protein kinase Src, sequence (P12931 2-536 limits assumed): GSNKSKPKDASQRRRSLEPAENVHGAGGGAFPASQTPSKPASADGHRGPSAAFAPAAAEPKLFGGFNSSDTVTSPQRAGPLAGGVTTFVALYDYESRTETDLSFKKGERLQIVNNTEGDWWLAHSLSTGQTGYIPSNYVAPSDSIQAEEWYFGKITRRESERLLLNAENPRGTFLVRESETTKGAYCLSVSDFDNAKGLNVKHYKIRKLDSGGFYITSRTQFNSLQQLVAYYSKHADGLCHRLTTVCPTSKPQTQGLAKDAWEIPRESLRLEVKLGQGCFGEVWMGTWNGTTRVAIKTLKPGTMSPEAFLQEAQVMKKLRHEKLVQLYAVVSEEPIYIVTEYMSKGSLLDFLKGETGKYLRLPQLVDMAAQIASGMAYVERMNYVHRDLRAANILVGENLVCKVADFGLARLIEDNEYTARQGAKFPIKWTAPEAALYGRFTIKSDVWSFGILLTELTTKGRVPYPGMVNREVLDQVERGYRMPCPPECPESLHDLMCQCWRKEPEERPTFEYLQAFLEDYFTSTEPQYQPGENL
Data set [16] has as its target T1, Serine/threonine-protein kinase D1 (Homo sapiens, UniProt Q15139).
T1 sequence (Q15139 whole entry): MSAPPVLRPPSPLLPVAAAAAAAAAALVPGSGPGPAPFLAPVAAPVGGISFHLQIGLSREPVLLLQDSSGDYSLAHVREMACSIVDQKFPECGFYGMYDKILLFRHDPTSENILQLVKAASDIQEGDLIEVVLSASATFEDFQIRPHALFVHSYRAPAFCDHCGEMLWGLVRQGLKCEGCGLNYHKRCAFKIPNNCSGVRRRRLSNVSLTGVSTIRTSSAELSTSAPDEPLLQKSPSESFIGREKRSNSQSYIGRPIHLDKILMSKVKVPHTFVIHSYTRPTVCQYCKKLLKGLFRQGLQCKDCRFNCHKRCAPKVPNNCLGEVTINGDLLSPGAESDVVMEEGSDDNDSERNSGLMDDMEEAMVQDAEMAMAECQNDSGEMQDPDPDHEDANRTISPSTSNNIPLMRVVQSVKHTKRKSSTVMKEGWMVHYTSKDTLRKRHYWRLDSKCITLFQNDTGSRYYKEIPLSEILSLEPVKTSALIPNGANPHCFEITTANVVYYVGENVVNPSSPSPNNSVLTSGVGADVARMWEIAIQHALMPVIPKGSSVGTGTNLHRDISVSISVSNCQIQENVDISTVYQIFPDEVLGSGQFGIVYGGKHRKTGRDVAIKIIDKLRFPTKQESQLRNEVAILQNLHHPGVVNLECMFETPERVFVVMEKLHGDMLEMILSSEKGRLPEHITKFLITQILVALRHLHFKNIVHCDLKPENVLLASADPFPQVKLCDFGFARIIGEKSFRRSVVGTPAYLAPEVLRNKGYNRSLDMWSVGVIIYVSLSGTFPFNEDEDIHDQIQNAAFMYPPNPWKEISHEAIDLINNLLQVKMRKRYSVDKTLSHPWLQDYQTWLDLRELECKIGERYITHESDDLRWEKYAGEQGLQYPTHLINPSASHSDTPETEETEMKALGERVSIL
Briefly: Inhibition of human PKCmu in presence of ATP by cellular assay.

Data set [17] has as its target Tyrosine-protein kinase Fgr (Homo sapiens, UniProt P09769). As to the kind of experiment: Inhibition of human FGR in presence of ATP by cellular assay.
Data set [18] concerns the target Protein kinase C gamma type (Homo sapiens, UniProt P05129). As to the kind of experiment: Inhibition of human PKCgamma in presence of ATP by cellular assay.
Data set [19] has as its system HCT-116. As to the kind of experiment: Downregulation of camptothecin-induced phospho-S810-GEF-H1 level in human HCT-116 cells at 1 uM preincubated with compound for 15 mins followed by camptothecin stimulation and measured after 20 hrs by Western blot analysis. It is filed as functional, cell-based. Particulars: time 20.25 hrs.
Data set [20] deals with HCT-116. As to the kind of experiment: Downregulation of camptothecin-induced p21 waf1/cip1 level in human HCT-116 cells at 1 uM preincubated with compound for 15 mins followed by camptothecin stimulation and measured after 20 hrs by Western blot analysis. The class given is functional, cell-based. Particulars: time 20.25 hrs.
The subject of data set [21] is HCT-116. As to the kind of experiment: Antitumor activity against human HCT-116 cells xenografted in nude mouse assessed as tumor growth inhibition at 0.12 mg/kg administered via pump for 9 days relative to control. It is filed as functional. Particulars: HCT-116, 216 h, time 9 day, read-out: TGI.
A short description of data set [22]: Drug concentration in nude mouse plasma xenografted with human HCT-116 cells at 3.3 mg/kg administered via pump for 9 days by LC-MS/MS analysis. Particulars: time 9 day. The class given is ADME, organism-based.
The nature of data set [23]: Drug concentration in nude mouse plasma xenografted with human HCT-116 cells at 1.1 mg/kg administered via pump for 9 days by LC-MS/MS analysis. The class given is ADME, organism-based. Particulars: time 9 day.

Calls of active or inactive are those of the source. The calls are words filed in the database; no cut-off is given here.

Serine/threonine-protein kinase D2 (Homo sapiens), sequence (Q9BZL6 whole entry): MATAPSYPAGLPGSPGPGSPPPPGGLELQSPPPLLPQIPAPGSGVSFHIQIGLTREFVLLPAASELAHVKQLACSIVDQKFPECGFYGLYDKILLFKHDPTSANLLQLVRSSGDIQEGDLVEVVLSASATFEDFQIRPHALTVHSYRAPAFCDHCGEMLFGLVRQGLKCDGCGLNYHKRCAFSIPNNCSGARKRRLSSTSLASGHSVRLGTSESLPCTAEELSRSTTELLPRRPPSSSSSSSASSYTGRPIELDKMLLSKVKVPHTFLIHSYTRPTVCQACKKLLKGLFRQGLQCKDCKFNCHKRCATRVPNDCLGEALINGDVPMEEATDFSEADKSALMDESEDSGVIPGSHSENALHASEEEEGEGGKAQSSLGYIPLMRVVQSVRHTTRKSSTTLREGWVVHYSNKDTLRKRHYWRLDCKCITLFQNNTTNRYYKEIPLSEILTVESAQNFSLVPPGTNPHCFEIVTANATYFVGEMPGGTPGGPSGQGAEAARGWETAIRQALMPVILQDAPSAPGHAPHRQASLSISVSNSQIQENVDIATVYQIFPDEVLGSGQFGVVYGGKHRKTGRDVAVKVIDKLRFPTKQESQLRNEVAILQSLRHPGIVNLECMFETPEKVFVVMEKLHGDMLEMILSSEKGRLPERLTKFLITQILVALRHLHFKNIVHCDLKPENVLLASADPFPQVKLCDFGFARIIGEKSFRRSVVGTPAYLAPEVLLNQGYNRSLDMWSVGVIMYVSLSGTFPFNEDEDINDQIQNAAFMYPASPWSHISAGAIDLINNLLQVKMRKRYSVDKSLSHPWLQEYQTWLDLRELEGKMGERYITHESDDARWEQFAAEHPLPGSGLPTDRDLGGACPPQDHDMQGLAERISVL
Tyrosine-protein kinase Fgr, sequence (P09769 whole entry): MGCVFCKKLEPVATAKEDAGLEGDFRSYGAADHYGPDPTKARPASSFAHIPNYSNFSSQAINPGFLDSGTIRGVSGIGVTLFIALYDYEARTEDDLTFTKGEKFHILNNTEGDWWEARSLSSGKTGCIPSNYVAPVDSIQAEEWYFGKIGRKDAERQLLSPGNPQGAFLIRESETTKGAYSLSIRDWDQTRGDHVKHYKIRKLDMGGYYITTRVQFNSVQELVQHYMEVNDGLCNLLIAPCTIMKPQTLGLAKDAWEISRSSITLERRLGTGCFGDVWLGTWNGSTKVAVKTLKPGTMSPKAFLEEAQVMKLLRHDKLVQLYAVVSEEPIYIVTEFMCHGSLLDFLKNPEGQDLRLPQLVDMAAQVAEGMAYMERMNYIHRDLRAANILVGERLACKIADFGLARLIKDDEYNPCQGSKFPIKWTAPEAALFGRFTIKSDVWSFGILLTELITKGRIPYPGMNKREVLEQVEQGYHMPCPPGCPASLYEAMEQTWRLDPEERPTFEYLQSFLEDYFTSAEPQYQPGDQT

For `Cc1nc(Nc2n[nH]c3c2CN(C(=O)N[C@H](CN(C)C)c2ccccc2)C3(C)C)c2sccc2n1` [PF-03758309], the IC50 in data set [1] came out at 2.4 nM; in data set [2], 7.2 nM; in [3], 3.8 nM; in data set [4] it was 4.4 nM; in data set [5] it was 17 nM; in [6], 25 nM. Also, the IC50 in data set [7] is 27 nM; in [8] it was 32 nM; in data set [9], 2380 nM; in [10], 1.2 nM; in data set [11], 0.24 nM; in [16], 2830 nM. Moreover, the IC50 in data set [17] was found to be 4680 nM; in data set [18], 4740 nM. The inhibition in data set [12] is 98%; in data set [13] it was 96%; in [14] it was 74%. The Ki in data set [15] turned out to be 32 nM. Moreover, the result in data set [19] and in data set [20] was Active. The inhibition in vivo at 0.12 mg/kg in [21] amounted to 16%. Also, the concentration at 216 h in [22] turned out to be 37 ng/mL; in data set [23], 5.6 ng/mL.

These data come from ChEMBL document CHEMBL5678802, “Small-molecule p21-activated kinase inhibitor PF-3758309 is a potent inhibitor of oncogenic signaling and tumor growth” (Proc Natl Acad Sci U S A, 2010).
